For series [1], the system named is MKN-74. Nature of the series: Induction of apoptosis in human MKN74 cells assessed as viable cells at 1 uM incubated for 72 hrs by Annexin-V-FITC/propidium iodide staining-based flow cytometric analysis (reference value: 76.84%). Type of series: functional. Conditions: MKN-74, 72 h, read-out: Activity.
A short description of series [2]: Intrinsic clearance in human liver microsomes. Conditions: read-out: CLH. Type of series: ADME, Microsome. A general note: Liver microsomes are a subcellular fraction often used to study metabolism.
The target of series [3] is Tyrosine-protein kinase Lyn (Homo sapiens, UniProt P07948). Put plainly: Inhibition of LYN (unknown origin) using FAM-labeled peptide and ATP as substrate preincubated for 10 mins followed by substrate addition measured after 1 hr by mobility shift assay.
Tyrosine-protein kinase Lyn, sequence (P07948 whole entry): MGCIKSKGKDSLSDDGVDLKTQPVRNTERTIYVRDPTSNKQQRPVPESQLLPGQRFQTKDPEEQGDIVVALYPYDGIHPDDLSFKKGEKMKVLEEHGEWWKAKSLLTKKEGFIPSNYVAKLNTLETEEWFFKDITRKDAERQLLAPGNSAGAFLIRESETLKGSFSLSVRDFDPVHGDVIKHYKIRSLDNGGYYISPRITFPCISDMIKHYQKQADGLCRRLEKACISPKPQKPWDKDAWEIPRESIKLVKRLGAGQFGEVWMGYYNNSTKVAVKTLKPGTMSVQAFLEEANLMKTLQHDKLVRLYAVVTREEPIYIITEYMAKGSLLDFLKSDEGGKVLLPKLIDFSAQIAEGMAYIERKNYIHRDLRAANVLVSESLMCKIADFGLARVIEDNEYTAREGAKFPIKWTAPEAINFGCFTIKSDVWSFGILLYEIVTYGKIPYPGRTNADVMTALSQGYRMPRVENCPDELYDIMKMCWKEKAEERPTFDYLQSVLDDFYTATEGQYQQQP
In series [4] the test system is HepG2. Nature of the series: Induction of apoptosis in human HepG2 cells assessed as early apoptotic cells at 1 uM incubated for 72 hrs by Annexin-V-FITC/propidium iodide staining-based flow cytometric analysis (reference value: 1.08%). The class given is functional.
In series [5] the test system is MKN-74. Put plainly: Inhibition of colony formation in human MKN74 cells at 1 uM measured after 14 days by crystal violet staining-based assay. The class given is functional. Conditions: MKN-74, 336 h.
Series [6] is described as follows: Half life in human liver microsomes. Type of series: ADME, Microsome.
The nature of series [7]: Inhibition of GST-tagged human recombinant VEGFR3 cytoplasmic domain (800 to 1297 residues) Q890H/V1128L/H1146R mutant expressed in baculovirus expression system using FAM-labeled peptide and ATP as substrate preincubated for 10 mins followed by substrate addition measured after 1 hr by mobility shift assay.
The subject of series [8] is MKN-74. Nature of the series: Induction of apoptosis in human MKN74 cells assessed as early apoptotic cells at 0.3 uM incubated for 72 hrs by Annexin-V-FITC/propidium iodide staining-based flow cytometric analysis (reference value: 1.98%). Type of series: functional. On the technique in general: Flow cytometry measures light scatter and fluorescence of single cells or particles in a stream.

In series [9] the test system is HepG2. Put plainly: Induction of apoptosis in human HepG2 cells incubated for 72 hrs by Annexin-V-FITC/propidium iodide staining-based flow cytometric analysis. Type of series: functional, cell-based.
For series [10], the target named is Serine/threonine-protein kinase B-raf (Homo sapiens, UniProt P15056). Put plainly: Inhibition of B-Raf (unknown origin) at 1 uM using FAM-labeled peptide and ATP as substrate preincubated for 10 mins followed by substrate addition measured after 1 hr by mobility shift assay.
Serine/threonine-protein kinase B-raf, sequence (P15056 whole entry): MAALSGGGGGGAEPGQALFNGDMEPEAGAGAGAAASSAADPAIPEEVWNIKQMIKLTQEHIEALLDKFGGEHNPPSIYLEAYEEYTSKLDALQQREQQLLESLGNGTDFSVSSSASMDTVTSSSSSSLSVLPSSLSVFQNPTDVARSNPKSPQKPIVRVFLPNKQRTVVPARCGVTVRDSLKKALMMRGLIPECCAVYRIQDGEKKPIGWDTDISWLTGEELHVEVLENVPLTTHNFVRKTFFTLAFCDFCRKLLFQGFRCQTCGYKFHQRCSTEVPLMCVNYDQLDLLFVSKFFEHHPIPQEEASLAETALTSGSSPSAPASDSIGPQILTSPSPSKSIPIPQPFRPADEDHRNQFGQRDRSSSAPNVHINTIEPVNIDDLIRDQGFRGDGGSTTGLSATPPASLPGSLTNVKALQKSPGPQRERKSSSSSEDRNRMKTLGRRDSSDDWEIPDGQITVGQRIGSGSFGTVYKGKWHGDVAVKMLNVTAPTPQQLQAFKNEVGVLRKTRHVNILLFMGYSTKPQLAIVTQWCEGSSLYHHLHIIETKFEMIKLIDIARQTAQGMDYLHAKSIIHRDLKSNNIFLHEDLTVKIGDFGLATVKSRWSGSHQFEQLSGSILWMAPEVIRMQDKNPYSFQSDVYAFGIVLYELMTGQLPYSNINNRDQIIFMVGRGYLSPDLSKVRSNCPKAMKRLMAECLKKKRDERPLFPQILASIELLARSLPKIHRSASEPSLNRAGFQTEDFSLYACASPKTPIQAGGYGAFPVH
The test system of series [11] is HepG2. Put plainly: Induction of apoptosis in human HepG2 cells assessed as late apoptotic cells at 0.3 uM incubated for 72 hrs by Annexin-V-FITC/propidium iodide staining-based flow cytometric analysis (reference value: 2.89%). The class given is functional.
The test system of series [12] is HT-29. Put plainly: Induction of apoptosis in human HT-29 cells incubated for 72 hrs by Annexin-V-FITC/propidium iodide staining-based flow cytometric analysis. Type of series: functional, cell-based.
The test system of series [13] is HT-29. Nature of the series: Inhibition of receptor tyrosine kinase in human HT-29 cells assessed as reduction in ERK phosphorylation at Thr202/Tyr204 residues at 3 uM after 24 hrs by Western blotting analysis. The class given is cell-based. In a few lines:
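Cells cultured overnight, then treated with compound at different concentrations for 24 h. About 1×10⁶ cells harvested and immunoblotted for p-AKT (Ser473), AKT, p-ERK (Thr202/Tyr204), ERK, with GAPDH as loading control. Detection by chemiluminescence and gel imaging. Blots shown are representative of several experiments.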
Background: Immunoblotting shows a protein as a band on a membrane.

Series [14] relates to HT-29. Put plainly: Induction of apoptosis in human HT-29 cells assessed as late apoptotic cells at 3 uM incubated for 72 hrs by Annexin-V-FITC/propidium iodide staining-based flow cytometric analysis (reference value: 6.12%). The class given is functional.
Series [15] deals with MKN-74. Nature of the series: Induction of apoptosis in human MKN74 cells assessed as early apoptotic cells at 3 uM incubated for 72 hrs by Annexin-V-FITC/propidium iodide staining-based flow cytometric analysis (reference value: 1.98%). Type of series: functional.
Series [16] concerns HepG2. Put plainly: Inhibition of colony formation in human HepG2 cells measured after 14 days by crystal violet staining-based assay. The class given is functional, cell-based. In short, it runs like this: (§1)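 Cells plated and exposed to test agent at a range of concentrations for 14 days, then colonies counted. Colony formation expressed relative to vehicle-treated cells as mean ± SEM. Significance versus vehicle by unpaired two-tailed Student's t-test.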

Series [17] deals with Mast/stem cell growth factor receptor Kit (Homo sapiens, UniProt P10721). Put plainly: Inhibition of c-Kit (unknown origin) using FAM-labeled peptide and ATP as substrate preincubated for 10 mins followed by substrate addition measured after 1 hr by mobility shift assay.
Mast/stem cell growth factor receptor Kit, sequence (P10721 whole entry): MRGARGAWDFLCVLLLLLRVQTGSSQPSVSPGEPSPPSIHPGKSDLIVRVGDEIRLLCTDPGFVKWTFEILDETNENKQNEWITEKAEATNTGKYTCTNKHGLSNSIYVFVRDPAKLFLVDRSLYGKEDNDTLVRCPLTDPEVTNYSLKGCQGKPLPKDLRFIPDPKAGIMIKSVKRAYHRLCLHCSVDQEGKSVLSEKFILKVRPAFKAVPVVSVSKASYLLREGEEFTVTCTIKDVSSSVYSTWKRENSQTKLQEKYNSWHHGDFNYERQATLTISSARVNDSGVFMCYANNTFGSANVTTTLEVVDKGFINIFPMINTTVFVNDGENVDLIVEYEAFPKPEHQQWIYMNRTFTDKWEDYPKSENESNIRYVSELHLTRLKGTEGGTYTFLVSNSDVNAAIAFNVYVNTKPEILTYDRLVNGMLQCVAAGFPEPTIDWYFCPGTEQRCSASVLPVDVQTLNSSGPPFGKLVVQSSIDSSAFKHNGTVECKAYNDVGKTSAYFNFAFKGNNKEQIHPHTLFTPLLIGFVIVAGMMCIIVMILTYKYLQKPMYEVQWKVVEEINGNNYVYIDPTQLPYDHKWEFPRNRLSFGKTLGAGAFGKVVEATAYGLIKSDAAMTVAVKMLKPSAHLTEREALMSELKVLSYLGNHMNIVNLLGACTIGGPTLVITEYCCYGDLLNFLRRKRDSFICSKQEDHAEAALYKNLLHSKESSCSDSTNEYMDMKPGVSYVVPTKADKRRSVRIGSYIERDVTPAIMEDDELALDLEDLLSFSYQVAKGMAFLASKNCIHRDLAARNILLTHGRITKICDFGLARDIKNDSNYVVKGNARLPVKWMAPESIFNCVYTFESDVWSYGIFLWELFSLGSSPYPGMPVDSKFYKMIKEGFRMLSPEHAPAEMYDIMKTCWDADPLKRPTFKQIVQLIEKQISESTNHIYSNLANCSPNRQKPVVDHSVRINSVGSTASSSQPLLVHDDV
Series [18] is described as follows: Half life in mouse liver microsomes. Type of series: ADME, Microsome.
Series [19] relates to MKN-74. Nature of the series: Induction of apoptosis in human MKN74 cells assessed as necrotic cells at 1 uM incubated for 72 hrs by Annexin-V-FITC/propidium iodide staining-based flow cytometric analysis (reference value: 6.29%). Type of series: functional.
In a further series the test system is HUVEC. Put plainly: Induction of apoptosis in human HUVEC cells assessed as early apoptotic cells at 0.3 uM incubated for 48 hrs by Annexin-V-FITC/propidium iodide staining-based flow cytometric analysis (reference value: 3.63%). The class given is functional.
The test system of series [20] is HepG2. Put plainly: Inhibition of colony formation in human HepG2 cells at 1 uM measured after 14 days by crystal violet staining-based assay. The class given is functional, cell-based. In short, it runs like this: as §1

Calls of active or inactive are those of the source. The rule behind the calls is not given here.

On to `COC(=O)c1ccc2c(c1)NC(=O)/C2=C(\Nc1ccc(-n2c(C)ccc2CN2CCN(C)CC2)cc1)c1ccccc1`, for which the viability at 1 µM in the series with MKN-74 [1] is 62.9%. Further, the CLint scaled in [2] is 82 mL/min/kg. Moreover, the IC50 in [3] was 16 nM; in series [7], 6.3 nM; in series [17], 17 nM. Besides, the Activity in the series with HepG2 [4] was 17.61%; in the series on MKN-74 [8] it was 2.41%; in the series with HepG2 [9], “Dose-dependent effect”; in the series with HepG2 [11] it was 4.64%; with HT-29 [12], “Dose-dependent effect”; with HT-29 [14] it was 88.27%. The Activity in the series with MKN-74 [15] amounted to 8.01%; in the series on MKN-74 [19] it was 4.52%; with HUVEC, 2.36%. In addition, in the series on MKN-74 [5], the inhibition at 1 µM amounted to 100%. For the same compound, the half-life was 21.2 min in series [6] and 12.5 min in series [18]. Further, the inhibition result in series [10] was “inactive”. Besides, the inhibition result in the series with HT-29 [13] and in the series on HepG2 [20] was “Active” in each case. In addition, the inhibition entry with HepG2 [16] was “Dose-dependent effect”.

Usually IC50 stands for the point on the concentration scale where inhibition reaches its midpoint. One may read the inhibition as the share of the control response that was lost under treatment. A word on the half-life: it is the time in which the quantity being followed falls by half. Higher therefore signals slow loss.

The values are drawn from ChEMBL document CHEMBL4622841, “Structural modifications of indolinones bearing a pyrrole moiety and discovery of a multi-kinase inhibitor with potent antitumor activity” (Bioorg Med Chem, 2020).
